Results taken from ChEMBL document CHEMBL4402517, “Rational modification of Mannich base-type derivatives as novel antichagasic compounds: Synthesis, in vitro and in vivo evaluation” (Bioorg Med Chem, 2019).
The source made the active and inactive calls. No cut-off for these calls is given here.

How the values were obtained:
[1] = Mutagenecity against Salmonella typhimurium TA98 assessed as number of colonies at 22.2 ug/plate in absence of Sprague-Dawley rat S9 measured after 48 hrs by Ames test (reference value: 3 +/- 2.6); assay type: toxicity; conditions: salmonella enterica subsp. enterica serovar typhimurium, s9, 48 h
[2] = Mutagenecity against Salmonella typhimurium TA 102 assessed as number of colonies at 66.7 ug/plate in presence of Sprague-Dawley rat S9 with metabolic activation measured after 48 hrs by Ames test (reference value: 72 +/- 1); assay type: toxicity, subcellular; conditions: salmonella enterica subsp. enterica serovar typhimurium, s9, 48 h
[3] = (§1) Toxicity in BALB/c mouse infected with Trypanosoma cruzi MHOM/Pe/2011/Arequipa;DTU 5 bloodstream trypomastigote assessed as decrease in serum aspartate aminotransferase level in chronic phase at 20 mg/kg/day, po administered for 5 consecutive days starting from day 70 post infection measured on day 100 post infection relative to control; assay type: organism-based; set-up: scale not given: the % may be the effect or the level left; conditions: in vivo
[4] = Mutagenecity against Salmonella typhimurium TA97a assessed as number of colonies at 66.7 ug/plate in absence of Sprague-Dawley rat S9 […] measured after 48 hrs by Ames test ( Rvb = 37 +/- 6.5); assay type: toxicity; conditions: salmonella enterica subsp. enterica serovar typhimurium, s9, 48 h
Trypanosoma cruzi [5] = assay: Antitrypanosomal activity against Trypanosoma cruzi MHOM/Pe/2011/Arequipa;DTU 5 bloodstream trypomastigotes infected in BALB/c mouse assessed as decrease in splenomegaly in acute phase at 20 mg/kg/day, po administered for 5 consecutive days starting from day 8 post infection relative to untreated control; assay type: functional; set-up: scale not given: the % may be the effect or the level left
Method in brief: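 Female BALB/c mice (three per group) were infected i.p. with 5 × 10^5 Arequipa trypomastigotes and dosed orally at 20 mg/kg/day for 5 days in 5% DMSO/0.5% HPMC. Controls were uninfected and vehicle-only groups. At the end of the experiment spleens were weighed and expressed as % of body weight.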

[6] = Mutagenecity against Salmonella typhimurium TA1535 assessed as number of colonies at 22.2 ug/plate in presence of Sprague-Dawley rat S9 measured after 48 hrs by Ames test (reference value: 5 +/- 3.6); assay type: toxicity, subcellular; conditions: salmonella enterica subsp. enterica serovar typhimurium, s9, 48 h
[7] = Mutagenecity against Salmonella typhimurium TA97a assessed as number of colonies at 7.4 ug/plate in presence of Sprague-Dawley rat S9 with metabolic activation measured after 48 hrs by Ames test (reference value: 55 +/- 7.1); assay type: toxicity, subcellular; conditions: salmonella enterica subsp. enterica serovar typhimurium, s9, 48 h
[8] = Mutagenecity against Salmonella typhimurium TA 102 assessed as number of colonies at 200 ug/plate in presence of Sprague-Dawley rat S9 with metabolic activation measured after 48 hrs by Ames test (reference value: 72 +/- 1); assay type: toxicity, subcellular; conditions: salmonella enterica subsp. enterica serovar typhimurium, s9, 48 h
Trypanosoma cruzi [9] = assay: Antitrypanosomal activity against Trypanosoma cruzi MHOM/Pe/2011/Arequipa;DTU 5 bloodstream trypomastigote infected in BALB/c mouse assessed as reduction in parasitemia […] at 20 mg/kg/day, po administered for 5 consecutive days starting from day 8 post infection measured every 2 to 3 days starting from day 7 post infection by Neubauer chamber relative to untreated control; assay type: functional; set-up: scale not given: the % may be the effect or the level left
Method in brief: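 Female BALB/c mice (three per group) were infected i.p. with 5 × 10^5 Arequipa bloodstream trypomastigotes, with parasitemia confirmed on day 7 pi. Oral dosing was 20 mg/kg/day on days 8–12 pi in 5% DMSO/0.5% HPMC; controls received vehicle. Bloodstream trypomastigotes were counted through the acute phase until day 48 pi.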

[10] = (§2) Toxicity in BALB/c mouse infected with Trypanosoma cruzi MHOM/Pe/2011/Arequipa;DTU 5 bloodstream trypomastigote assessed as change in serum uric acid level in acute phase at 20 mg/kg/day, po administered for 5 consecutive days starting from day 8 post infection and measured on day 100 post infection by biochemical analysis relative to control; assay type: organism-based; conditions: in vivo
[11] = Mutagenecity against Salmonella typhimurium TA 100 assessed as number of colonies at 7.4 ug/plate in presence of Sprague-Dawley rat S9 with metabolic activation measured after 48 hrs by Ames test (reference value: 47.3 +/- 5.7); assay type: toxicity, subcellular; conditions: salmonella enterica subsp. enterica serovar typhimurium, s9, 48 h
[12] = Mutagenecity against Salmonella typhimurium TA 102 assessed as number of colonies at 22.2 ug/plate in presence of Sprague-Dawley rat S9 with metabolic activation measured after 48 hrs by Ames test (reference value: 72 +/- 1); assay type: toxicity, subcellular; conditions: salmonella enterica subsp. enterica serovar typhimurium, s9, 48 h
[13] = Mutagenecity against Salmonella typhimurium TA1535 assessed as number of colonies at 66.7 ug/plate in presence of Sprague-Dawley rat S9 measured after 48 hrs by Ames test (reference value: 5 +/- 3.6); assay type: toxicity, subcellular; conditions: salmonella enterica subsp. enterica serovar typhimurium, s9, 48 h
[14] = Mutagenecity against Salmonella typhimurium TA98 assessed as number of colonies at 7.4 ug/plate in presence of Sprague-Dawley rat S9 measured after 48 hrs by Ames test (reference value: 4 +/- 2); assay type: toxicity, subcellular; conditions: salmonella enterica subsp. enterica serovar typhimurium, s9, 48 h
[15] = Mutagenecity against Salmonella typhimurium TA1535 assessed as number of colonies at 200 ug/plate in presence of Sprague-Dawley rat S9 measured after 48 hrs by Ames test (reference value: 5 +/- 3.6); assay type: toxicity, subcellular; conditions: salmonella enterica subsp. enterica serovar typhimurium, s9, 48 h
Trypanosoma cruzi [16] = assay: Antitrypanosomal activity against Trypanosoma cruzi MHOM/Pe/2011/Arequipa;DTU 5 epimastigote assessed as effect on parasite glycolytic pathway by measuring increase in pyruvate excretion at IC50 after 72 hrs by H NMR method relative to control; assay type: functional
Method in brief: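 Cells were spun at 800 × g for 10 min and culture supernatants analysed by 1H NMR. Catabolite peaks were expressed as % variation versus untreated parasites.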

[17] = as §2, with “increase” for “change”, “aspartate aminotransferase” for “uric acid”; assay type: organism-based; conditions: in vivo
[18] = as §2, with “creatine kinase muscle to brain ratio” for “uric acid”; assay type: organism-based; conditions: in vivo
[19] = (§3) Toxicity in BALB/c mouse infected with Trypanosoma cruzi MHOM/Pe/2011/Arequipa;DTU 5 bloodstream trypomastigote assessed as increase in serum aspartate aminotransferase level in chronic phase at 20 mg/kg/day, po administered for 5 consecutive days starting from day 70 post infection and measured at day 76 post infection relative to control; assay type: organism-based; conditions: in vivo
[20] = as §1, with “change” for “decrease”, “urea” for “aspartate aminotransferase”; assay type: organism-based; conditions: in vivo
Trypanosoma cruzi [21] = assay: Inhibition of Trypanosoma cruzi MHOM/Pe/2011/Arequipa;DTU 5 epimastigote Fe-SOD at 25 uM
Method in brief: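 Fe-SOD excreted by exponentially growing T. cruzi Arequipa epimastigotes cultured in supplemented MTL at 28 °C. Protein quantified by Bradford. SOD activity measured by the Beyer–Fridovich method. IC50 from inhibition curves by nonlinear regression. Mean of three independent determinations ± standard deviation.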

[22] = as §3, with “total bilirubin” for “aspartate aminotransferase”; assay type: organism-based; conditions: in vivo

Q: With O=C(CCN1CCN(c2ccc(Cl)cc2)CC1)c1ccc(O)cc1 as the compound, how does the Activity [1] read?
A: 4.7

Q: And the Activity [2]?
A: 72.3

Q: What about the Activity [3] of the same compound?
A: <= 10%

Q: And the Activity [4]?
A: 31.3

Q: And the Activity (Trypanosoma cruzi [5])?
A: 44%

Q: And the Activity [6]?
A: 3

Q: What about the Activity [7] of the same compound?
A: 44.3

Q: What about the Activity [8] of the same compound?
A: 78

Q: And the Activity (Trypanosoma cruzi [9])?
A: 70%

Q: What about the Activity [10] of the same compound?
A: > 10%

Q: And the Activity [11]?
A: 44.7

Q: What about the Activity [12] of the same compound?
A: 84.7

Q: And the Activity [13]?
A: 3.3

Q: What about the Activity [14] of the same compound?
A: 6

Q: What about the Activity [15] of the same compound?
A: 7

Q: What about the Activity (Trypanosoma cruzi [16]) of the same compound?
A: 36%

Q: With O=C(Cn1ccnc1[N+](=O)[O-])NCc1ccccc1 [BENZNIDAZOLE] as the compound, how does the Activity [17] read?
A: <= 10%

Q: What about the Activity [18] of the same compound?
A: > 10%

Q: And the Activity [19]?
A: <= 10%

Q: With O=C(CCN1CCN(c2ccc(C(F)(F)F)cc2)CC1)c1ccc(O)cc1 as the compound, how does the Activity [20] read?
A: > 10%

Q: What about the inhibition (Trypanosoma cruzi [21]) of the same compound?
A: Active

Q: And the Activity [22]?
A: > 40%
